From PubChem BioAssay
Fh CTSL1 inh = cathepsin L1 inhibition, PFM18AAP counter-screen; recombinant F. hepatica cathepsin L1, Z-Leu-Arg-MCA fluorescence; inhibition, % at 5.96 µM; 300,000 tested, 0.49% active;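 active = inhibition above the mean of all tested compounds plus 3 SD, set per screening campaign, cut at about 17% in these data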;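 also: 0% = plate median of test compound wells and 100% = 1 µM Z-Phe-Ala-diazomethylketone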
UCH37 inh = blocks the human deubiquitinase UCH37. Q9Y5K5. purified proteasome/UCH37, Ub-AMC cleavage fluorescence. inhibition, % (concentration not given with the values). 330,000 tested, 0.33% active;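 active = mean inhibition over replicate wells above about 20%, limit read from the data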;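 also: 0% = compound-free wells with enzyme and 100% = wells lacking proteasome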
Target sequence (Q9Y5K5 whole entry, looked up): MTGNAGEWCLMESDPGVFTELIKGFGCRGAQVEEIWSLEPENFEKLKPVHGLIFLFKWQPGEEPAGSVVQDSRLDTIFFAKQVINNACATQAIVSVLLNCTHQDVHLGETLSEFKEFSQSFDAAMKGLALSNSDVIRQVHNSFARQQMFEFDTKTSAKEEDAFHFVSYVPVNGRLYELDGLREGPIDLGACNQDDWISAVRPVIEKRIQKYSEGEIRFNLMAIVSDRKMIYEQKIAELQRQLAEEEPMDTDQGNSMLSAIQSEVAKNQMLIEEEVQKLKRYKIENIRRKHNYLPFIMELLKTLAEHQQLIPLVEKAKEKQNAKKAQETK
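System: Proteasome-associated human UCH37 deubiquitinase; Input: 0.15 nM proteasome in added enzyme buffer; Also added: Ub-AMC substrate from 1 µM stock; Incubation: 30 min compound-proteasome preincubation then 25 min substrate reaction, room temperature; Detection: fluorescence, ex 355 nm, em 460 nm; Read-out: % inhibition of Ub-AMC cleavage fluorescence; Benchmarks: no-proteasome and no-compound wells.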
CHOP inhibitor = blocks CHOP induction under ER stress | 220,000 tested, 3.8% active | inhibition, % at 10 µM | CHO-K1 CHOP-promoter luciferase, tunicamycin-induced, 15-18 h;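 active = compounds that reduced the stress-induced luciferase reporter signal by more than about 70% of percent inhibition, limit read from the data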;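 also: 0% = tunicamycin plus vehicle and 100% = wells without tunicamycin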
UPR CHOP act = apoptotic UPR (CHOP) activation | activation, % at 10 µM | 330,000 tested, 0.34% active | AID 449763 | CHO-CHOP luciferase reporter, luminescence; percent of tunicamycin response over DMSO baseline;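 active = at 10 µM dose, activation of 40% or more, normalized to positive control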;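 also: 100% = tunicamycin at 10 µg/mL and 0% = DMSO alone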
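System: CHO-CHOP luciferase reporter cell line; amount: 500 cells/well; buffer or medium: F12 medium containing 10% fetal bovine serum; incubation: 6 h compound exposure at 37 °C after overnight seeding; measured by: luciferase luminescence after 10 min with Steady-Glo reagent; evaluation: % reporter activation, DMSO baseline versus tunicamycin full activation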
XBP1 UPR activ = activators of adaptive arm of unfolded protein response (XBP1); CHO-XBP1 luciferase reporter, IRE1-XBP1 UPR activation, luminescence; percent of tunicamycin response, DMSO as zero; activation, % at 20 µM; 330,000 tested, 0.33% active;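 active = versus positive control, 20 µM dose yields 30% or more activation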;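 also: 100% = tunicamycin at 10 µg/mL and 0% = DMSO only wells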
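Material – CHO cell line with stable XBP1 luciferase reporter · Buffer or medium – F12 plus 10% FBS · Compound – single point, 20 µM final compound, 1% DMSO · Schedule – 16-18 h cell attachment at 37 °C, then 6 h compound exposure · Signal – Steady-Glo luminescence read · Benchmarks – high control tunicamycin 10 µg/mL final, low control DMSO vehicle only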
CHOP confirm = confirmation of CHOP induction inhibitors; shares compounds with CHOP inhibitor; CHO-CHOP promoter luciferase reporter, tunicamycin-induced, luminescence; 2,100 tested, 45% active; inhibition, % at 10 µM;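 active = mean of three repeat readings of reporter signal inhibition above a set limit, cut at about 70% in these data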;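 also: 0% = tunicamycin plus vehicle and 100% = wells lacking tunicamycin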
* hit, by the source's call; / = not tested or not shown. Only a selection was taken, and hits are over-represented in it overall.

SMILES	Fh CTSL1 inh	UCH37 inh	CHOP inhibitor	UPR CHOP act	XBP1 UPR activ	CHOP confirm
S=C(Nc1ccccc1)Nc1cc(Cl)ccc1Oc1ccccc1	2.2	1.4	101.8*	0.4	0.6	29.0
O=C(NN=Cc1cc(Br)c(O)c(Br)c1O)c1cccnc1	/	5.4	/	/	/	/
CCc1nn(CC(=O)NCCCN(CC)c2cccc(C)c2)c(=O)c2cc3occc3n12	4.4	2.1	103.8*	1.4	-2.4	31.0
Cc1[nH]n(-c2ccccc2)c(=O)c1C=Nn1c(C)nc2ccccc2c1=O	/	4.5	/	/	/	/
CCOC(=O)COc1ccccc1/C=C\[N+](=O)[O-]	2.6	/	107.0*	/	/	85.8*
CCC(C)(C)NC(=O)C(c1cccn1C)N(Cc1ccc(OC)cc1)C(=O)Cn1nnc2ccccc21 (stereo unspecified)	-0.9	4.8	103.3*	3.7	0.1	58.9
O=C(CSc1nc2ccc(Cl)cc2[nH]1)c1c[nH]c2ccccc12	-0.1	1.1	101.1*	0.9	-0.9	26.0
O=[N+]([O-])c1ccc(-c2nc(C(Cl)Cl)c3ccccc3n2)cc1	-2.4	5.0	104.6*	-6.6	-4.1	123.8*
O=C(NN=Cc1ccc(O)c2ncccc12)c1cccc(Br)c1	/	-7.6	/	/	/	/
COc1cccc(C(=O)NN=Cc2cn[nH]c2-c2ccc(OC)cc2OC)c1	/	1.7	/	/	/	/
CCC(C)C(NC(=O)C1CCC(C)CC1)C(=O)Nc1ccc(OC)cc1OC (stereo unspecified)	-4.6	3.8	10.4	1.8	-0.8	/
CC(=O)Oc1c(S(=O)(=O)c2ccc(C)cc2)c(C)nn1C(C)(C)C	-3.2	1.4	49.8	0.6	-1.5	/
COc1ccc(/C=N/NC(=O)c2nc(Cl)c(Cl)c(N)c2Cl)cc1COc1ccc(F)cc1F	3.0	/	100.5*	2.6	5.8	36.2
CCOC(=O)c1sc(NC(=O)CSc2nc(C)cc(-c3ccccc3)n2)c(C#N)c1C	-2.1	0.3	-7.1	0.0	-0.1	/
COc1ccc(CC(=O)Nc2ccc(C(C)=NNC(=O)c3ccc(Br)o3)cc2)cc1	/	-5.8	/	/	/	/
O=C1c2ccc3c4c(ccc(c24)C(=O)N1c1cccc(O)c1)C(=O)N(c1cccc(O)c1)C3=O	9.0	5.4	100.9*	0.7	-2.2	86.3*
O=C(C=NO)Nc1cccnc1	/	-0.2	/	/	/	/
CC(C)(C)c1ccc(NC(=O)Nc2ccc(F)cc2)cc1	1.1	-0.6	102.6*	5.6	1.9	107.2*
CCN(CC)c1ccc(/C=N/NC(=S)NCc2ccccc2)c(O)c1	1.7	/	100.5*	-0.6	-1.6	-65.8
Cc1ccccc1CCN(C(=O)Cn1nnc2ccccc21)C(C(=O)NC(C)(C)C)c1ccsc1 (stereo unspecified)	1.4	1.6	98.3*	1.5	-0.3	-15.6
Cc1cc(NC(=O)c2sc(Nc3ccc(F)c(Cl)c3)nc2N)no1	-4.2	3.0	100.3*	2.2	0.2	-31.7
CCCCC1=CC2=C(c3ccco3)C(=O)C(C)(OC(=O)c3ccc(OC)cc3)C(=O)C2=CN1C1CCCCC1 (stereo unspecified)	8.3	-0.4	100.5*	-0.3	0.1	5.8
Cc1ccc(OCCOc2ccc(Br)cc2/C=N\NC(N)=O)cc1	2.0	/	103.3*	0.7	0.3	38.8
O=C1C(Cl)=C(N2CCCCC2)C(=O)C(Cl)=C1c1cnc(N2CCCCC2)s1	/	-26.4	/	127.6*	-0.5	95.0*
Clc1ccc2c(N/N=C/c3ccc(Br)cc3)ccnc2c1	-1.9	/	102.9*	/	/	95.6*
SMILES	Fh CTSL1 inh	UCH37 inh	CHOP inhibitor	UPR CHOP act	XBP1 UPR activ	CHOP confirm
COc1cccc2cc(/C(=N/O)c3ccc(Br)cc3)oc12	0.1	/	105.7*	0.2	-0.9	20.5
Cc1ccc(C)c(OCc2ccc(C(=O)N3N=C(C(F)F)CC3(O)C(F)F)o2)c1 (stereo unspecified)	1.8	4.1	108.2*	-0.6	-5.6	119.7*
Cc1cc2ncn(/N=C/c3ccc4c(c3)OCO4)c2cc1C	-2.1	/	96.3*	-0.5	3.5	66.5
CC(OC(=O)c1oc2ccccc2c1CSC1CCCCC1)C(=O)NC(N)=O (stereo unspecified)	1.6	4.1	101.2*	5.1	1.8	36.3
Oc1ccc(Br)cc1-c1nc2cnccn2c1NC1CCCCC1	11.3	-26.9	97.6*	-0.2	8.6	87.4*
Oc1ccc(/C=N/Nc2cc(N3CCCC3)nc(N3CCCC3)n2)cc1	3.2	/	109.1*	3.6	25.2	14.1
Cc1ccc(S(=O)(=O)Nc2ccc(Cl)cc2)cc1NC(=O)c1cc2c(s1)CCCC2	2.8	1.9	103.5*	2.4	-3.8	65.7
CCCCCCCCCCCCCCCC[n+]1ccc(/C=N/O)cc1	4.4	/	103.0*	24.4	7.6	124.8*
O=C(O)c1ccc(C=NNc2ccccn2)cc1	/	13.6	/	/	/	/
COc1cc(C=NN=C(N)N)ccc1OCc1ccc(Cl)cc1	/	3.1	/	/	/	/
O=C(COC(=O)/C=C/c1cccc(Br)c1)NCCC1=CCCCC1	-2.0	3.4	96.2*	4.7	-1.1	-1.1
C=CCc1cccc(CNc2nc3ccccc3n2C(C)C)c1O	1.0	2.9	107.7*	-1.2	-1.6	43.4
CCn1c2ccccc2c2cc(C=NNC(=O)c3ccncc3)ccc21	/	-7.2	/	/	/	/
COc1cc(C=NNC(=O)CNC(=O)/C=C/c2ccco2)cc(OC)c1OC	/	4.1	/	/	/	/
C=C(C)C1CC=C(C)C(=NNC(=O)CNc2ccc(OCC)cc2)C1 (stereo unspecified)	/	1.6	/	/	/	/
Cc1ccc(S(=O)(=O)N(C)CC(O)Cn2c3ccccc3c3ccccc32)cc1 (stereo unspecified)	-1.4	-2.5	100.9*	1.0	2.7	41.7
CCOc1ccc(OCc2ccc(C(=O)N3N=C(C(F)F)CC3(O)C(F)F)o2)cc1 (stereo unspecified)	4.2	2.6	98.8*	0.9	-4.2	-10.6
CN(C)C(=O)C[n+]1ccc(C=NO)cc1	/	0.8	/	/	/	/
Cn1c(SCc2cccnc2)nc2c(c1=O)SCC2	11.5	3.3	18.7	-0.9	-0.2	/
O=C(CCN1CCOCC1)Nc1c(-c2ccccc2)c2cc(Br)ccc2[nH]c1=O	1.9	3.8	-5.7	-2.6	-0.7	/
Cc1cc(C)nc(/N=c2/ssnc2Cl)c1	22.1*	/	96.2*	14.3	-4.5	19.1
COc1ccc(C=NNC(=O)c2cc(-c3cccc(C)c3)nc3ccccc23)cc1O	/	3.0	/	/	/	/
Cc1n[nH]c(=S)n1/N=C/c1ccccc1OCc1ccc(Cl)cc1Cl	2.1	/	101.6*	2.2	16.3	3.3
CCCCN=C1CC(C)(C)CC(=O)/C1=C(\O)CCCN1C(=O)c2ccccc2C1=O	/	-0.7	/	/	/	/
CCOC(=O)Cn1nnc2c(sc3nc4c(c(-c5ccc(Cl)cc5)c32)CCC4)c1=O	-3.3	-2.2	-28.0	2.0	5.4	/
CC(=O)Nc1ccc(C=NNc2ccc(C(=O)c3c(C)cc4ccccn34)cc2[N+](=O)[O-])cc1	/	4.6	/	/	/	/
